According to ChEMBL document CHEMBL4732065 (Eur J Med Chem, 2021):

Columns and labels:
Cytochrome P450 1B1 = target: T1, Cytochrome P450 1B1 (Homo sapiens, UniProt Q16678); assay: Inhibition of recombinant human CYP1B1 using 7-ethoxyresorufin as substrate after 35 mins in presence of NADP+ by EROD assay
T1 sequence (Q16678 whole entry): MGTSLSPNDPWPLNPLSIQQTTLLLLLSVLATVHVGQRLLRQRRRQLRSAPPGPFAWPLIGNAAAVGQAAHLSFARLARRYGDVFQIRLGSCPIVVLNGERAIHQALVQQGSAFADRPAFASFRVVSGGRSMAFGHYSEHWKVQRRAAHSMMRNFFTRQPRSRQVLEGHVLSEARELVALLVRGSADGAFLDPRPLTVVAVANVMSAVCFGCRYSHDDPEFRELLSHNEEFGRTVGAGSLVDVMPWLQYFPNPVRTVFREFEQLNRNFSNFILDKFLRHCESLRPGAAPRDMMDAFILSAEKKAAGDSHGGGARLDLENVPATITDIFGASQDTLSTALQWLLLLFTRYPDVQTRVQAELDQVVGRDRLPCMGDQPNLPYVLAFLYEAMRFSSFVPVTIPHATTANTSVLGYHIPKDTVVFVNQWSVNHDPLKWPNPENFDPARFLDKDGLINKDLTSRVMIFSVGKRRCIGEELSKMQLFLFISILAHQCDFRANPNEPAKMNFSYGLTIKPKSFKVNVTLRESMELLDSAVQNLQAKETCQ
In short: (§1)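 Recombinant human CYP1 Supersomes co-expressing P450 reductase; 20 fmol CYP1B1, 10 fmol CYP1A1 or 60 fmol CYP1A2 per well. Incubated at 37 °C (1B1 35 min, 1A1 15 min, 1A2 50 min).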

Cytochrome P450 1A1 = target: T2, Cytochrome P450 1A1 (Homo sapiens, UniProt P04798); assay: Inhibition of recombinant human CYP1A1 using 7-ethoxyresorufin as substrate after 15 mins in presence of NADP+ by EROD assay; format: ADME
T2 sequence (P04798 whole entry): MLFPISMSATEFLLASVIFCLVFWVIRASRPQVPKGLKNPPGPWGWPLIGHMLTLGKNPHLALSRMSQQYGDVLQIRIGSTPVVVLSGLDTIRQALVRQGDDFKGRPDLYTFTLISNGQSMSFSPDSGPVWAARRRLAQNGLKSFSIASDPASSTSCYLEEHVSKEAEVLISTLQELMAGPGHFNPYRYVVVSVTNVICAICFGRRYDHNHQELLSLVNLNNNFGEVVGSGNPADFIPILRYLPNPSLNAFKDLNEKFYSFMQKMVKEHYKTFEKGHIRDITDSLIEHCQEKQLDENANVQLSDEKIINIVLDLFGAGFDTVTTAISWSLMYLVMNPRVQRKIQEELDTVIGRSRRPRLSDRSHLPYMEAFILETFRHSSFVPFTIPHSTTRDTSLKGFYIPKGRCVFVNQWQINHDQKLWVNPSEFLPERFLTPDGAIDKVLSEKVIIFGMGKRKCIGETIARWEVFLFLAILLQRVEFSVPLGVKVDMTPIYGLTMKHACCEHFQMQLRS
In short: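 Recombinant human CYP1 Supersomes co-expressing P450 reductase; 20 fmol CYP1B1, 10 fmol CYP1A1 or 60 fmol CYP1A2 per well. Incubated at 37 °C (1B1 35 min, 1A1 15 min, 1A2 50 min). Stopped with cold methanol; fluorescence read at 544/590 nm; triplicates.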

Cytochrome P450 1A2 = target: T3, Cytochrome P450 1A2 (Homo sapiens, UniProt P05177); assay: Inhibition of recombinant human CYP1A2 using 7-ethoxyresorufin as substrate after 50 mins in presence of NADP+ by EROD assay; format: ADME; in short: as §1
T3 sequence (P05177 whole entry): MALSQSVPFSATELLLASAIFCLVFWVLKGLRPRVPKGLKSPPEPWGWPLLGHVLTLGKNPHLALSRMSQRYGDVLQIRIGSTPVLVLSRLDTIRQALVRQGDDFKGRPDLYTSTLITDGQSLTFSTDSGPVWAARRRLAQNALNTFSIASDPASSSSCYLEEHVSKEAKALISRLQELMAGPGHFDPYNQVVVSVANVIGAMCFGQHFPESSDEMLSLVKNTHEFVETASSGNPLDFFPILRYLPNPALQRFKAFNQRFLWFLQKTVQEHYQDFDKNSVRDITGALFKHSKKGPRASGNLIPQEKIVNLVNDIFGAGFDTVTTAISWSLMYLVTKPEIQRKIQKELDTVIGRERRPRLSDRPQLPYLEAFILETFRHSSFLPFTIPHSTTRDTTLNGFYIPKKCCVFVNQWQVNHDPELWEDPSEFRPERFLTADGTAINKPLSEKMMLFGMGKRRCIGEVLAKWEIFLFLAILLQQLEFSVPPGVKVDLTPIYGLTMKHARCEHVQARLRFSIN

Homo sapiens [1] = organism: Homo sapiens; assay: Selectivity index, ratio of IC50 for recombinant human CYP1A1 to IC50 for recombinant human CYP1B1
Homo sapiens [2] = organism: Homo sapiens; assay: Selectivity index, ratio of IC50 for recombinant human CYP1A2 to IC50 for recombinant human CYP1B1

| SMILES | IC50 (Cytochrome P450 1B1) | IC50 (Cytochrome P450 1A1) | IC50 (Cytochrome P450 1A2) | Ratio IC50 (Homo sapiens [1]) | Ratio IC50 (Homo sapiens [2]) |
| --- | --- | --- | --- | --- | --- |
| COc1ccc(OC)c2c1c(OC)cc1c(=O)cc(-c3ccc(O)nc3)oc12 | 658 nM | > 1000 nM | > 1000 nM | > 1.5 | > 1.5 |
| COc1ccc(OC)c2c1c(OC)cc1c(=O)cc(-c3ccc4cc[nH]c4c3)oc12 | 0.95 nM | 142 nM | > 1000 nM | 149 | > 1050 |
| COc1ccc(OC)c2c1c(OC)cc1c(=O)cc(-c3cccnc3)oc12 | 1 nM | 7.6 nM | 117 nM | 7.6 | 117 |
| COc1ccc(OC)c2c1c(OC)cc1c(=O)cc(-c3ccc(Br)cn3)oc12 | 1.3 nM | 38.9 nM | 623 nM | 29.9 | 479 |
| COc1ccc(OC)c2c1c(OC)cc1c(=O)cc(-c3cncc(C(=O)O)c3)oc12 | 30.1 nM | 85.8 nM | > 1000 nM | 2.9 | > 33.2 |
| COc1ccc(OC)c2c1c(OC)cc1c(=O)cc(-c3cccc(N4CCN(C)CC4)c3)oc12 | > 1000 nM | > 1000 nM | > 1000 nM |  |  |
| COc1ccc(OC)c2c1c(OC)cc1c(=O)cc(-c3ccccn3)oc12 | 0.6 nM | 5.4 nM | 108 nM | 9 | 179 |
| COc1ccc(OC)c2c1c(OC)cc1c(=O)cc(-c3ccnc(F)c3)oc12 | 0.93 nM | 38.9 nM | 518 nM | 41.8 | 557 |
| COc1ccc(OC)c2c1c(OC)cc1c(=O)cc(-c3ccc4[nH]cnc4c3)oc12 | 15.6 nM | 42.4 nM | > 1000 nM | 2.7 | > 64.1 |
| COc1ccc(OC)c2c1c(OC)cc1c(=O)cc(-c3cccc(N4CCOCC4)c3)oc12 | 14.9 nM | 132 nM | > 1000 nM | 8.9 | > 67.1 |
| COc1ccc(OC)c2c1c(OC)cc1c(=O)cc(-c3cncc(N)c3)oc12 | 22.9 nM | 18.8 nM | 628 nM | 0.8 | 27.4 |
| COc1ccc(OC)c2c1c(OC)cc1c(=O)cc(-c3ccc(Cl)cn3)oc12 | 0.14 nM | 1.6 nM | 208 nM | 11.4 | 1490 |
| COc1ccc(OC)c2c1c(OC)cc1c(=O)cc(-c3cccnc3Br)oc12 | 63.9 nM | 60.7 nM | 966 nM | 0.9 | 15.1 |
| COc1ccc(OC)c2c1c(OC)cc1c(=O)cc(-c3cccc(F)n3)oc12 | 0.38 nM | 2.3 nM | 668 nM | 6.1 | 1760 |
| COc1ccc(OC)c2c1c(OC)cc1c(=O)cc(-c3cncc(O)c3)oc12 | 10.3 nM | 80.9 nM | > 1000 nM | 7.9 | > 97.1 |
| COc1ccc(OC)c2c1c(OC)cc1c(=O)cc(-c3cccnc3N)oc12 | 175 nM | 137 nM | > 1000 nM | 0.8 | > 5.7 |
| COc1ccc(OC)c2c1c(OC)cc1c(=O)cc(-c3cccc(Cl)n3)oc12 | 0.3 nM | 5.7 nM | 349 nM | 19 | 1160 |
| COc1ccc(OC)c2c1c(OC)cc1c(=O)cc(-c3ccc(N)cn3)oc12 | 6 nM | 66.6 nM | > 1000 nM | 11.1 | > 167 |

| SMILES | IC50 (Cytochrome P450 1B1) | IC50 (Cytochrome P450 1A1) | IC50 (Cytochrome P450 1A2) | Ratio IC50 (Homo sapiens [1]) | Ratio IC50 (Homo sapiens [2]) |
| --- | --- | --- | --- | --- | --- |
| COc1ccc(OC)c2c1c(OC)cc1c(=O)cc(-c3ccnc(N)c3)oc12 | 20.6 nM | 15.3 nM | > 1000 nM | 0.7 | > 48.5 |
| COc1ccc(OC)c2c1c(OC)cc1c(=O)cc(-c3c[nH]c4ncccc34)oc12 | 189 nM | 23.8 nM | > 1000 nM | 0.1 | > 5.3 |
| COc1ccc(OC)c2c1c(OC)cc1c(=O)cc(-c3ccco3)oc12 | 1.2 nM | 13.8 nM | 67.2 nM | 11.5 | 56 |
| COc1ccc(OC)c2c1c(OC)cc1c(=O)cc(-c3cccs3)oc12 | 4.8 nM | 4.4 nM | 40.4 nM | 0.9 | 8.4 |
| COc1ccc(OC)c2c1c(OC)cc1c(=O)cc(-c3ccncc3N)oc12 | 24.8 nM | 31.6 nM | > 1000 nM | 1.3 | > 40.3 |
| COc1ccc(OC)c2c1c(OC)cc1c(=O)cc(-c3ccc4[nH]ncc4c3)oc12 | 2 nM | 1.6 nM | > 1000 nM | 0.8 | > 500 |
| COc1ccc(OC)c2c1c(OC)cc1c(=O)cc(-c3ccnc(Cl)c3)oc12 | 1.1 nM | 91.6 nM | > 1000 nM | 83.3 | > 909 |
| COc1ccc(OC)c2c1c(OC)cc1c(=O)cc(-c3cccc(O)n3)oc12 | 7.7 nM | 323 nM | > 1000 nM | 41.9 | > 130 |
| COc1ccc(OC)c2c1c(OC)cc1c(=O)cc(-c3ccnc(O)c3)oc12 | 61.5 nM | 232 nM | > 1000 nM | 3.8 | > 16.3 |
| COc1ccc(OC)c2c1c(OC)cc1c(=O)cc(-c3cccc(C)n3)oc12 | 1.2 nM | 19.9 nM | 148 nM | 16.6 | 124 |
| COc1ccc(OC)c2c1c(OC)cc1c(=O)cc(-c3cccc(N)n3)oc12 | 6.5 nM | 56.8 nM | > 1000 nM | 8.7 | > 154 |
| COc1ccc(OC)c2c1c(OC)cc1c(=O)cc(-c3ccnc(Br)c3)oc12 | 0.46 nM | 26.9 nM | > 1000 nM | 58.5 | > 2170 |
| COc1ccc(OC)c2c1c(OC)cc1c(=O)cc(-c3c[nH]c4ccccc34)oc12 | 4.1 nM | 16.5 nM | > 1000 nM | 4 | > 244 |
| COc1ccc(OC)c2c1c(OC)cc1c(=O)cc(-c3cc4ccccc4o3)oc12 | 0.87 nM | 10.1 nM | > 1000 nM | 11.6 | > 1150 |
| COc1ccc(OC)c2c1c(OC)cc1c(=O)cc(-c3cc(Cl)cc(N4CCN(C)CC4)c3)oc12 | 519 nM | > 1000 nM | > 1000 nM | > 1.9 | > 1.9 |
| COc1ccc(OC)c2c1c(OC)cc1c(=O)cc(-c3cccnc3O)oc12 | > 1000 nM | 152 nM | > 1000 nM |  |  |
| COc1ccc(OC)c2c1c(OC)cc1c(=O)cc(-c3ccc(N4CCN(C)CC4)cc3)oc12 | > 1000 nM | > 1000 nM | > 1000 nM |  |  |
